These results are taken from ChEMBL document CHEMBL1122913, “Novel dopamine receptor agonists and antagonists with preferential action on autoreceptors” (1985).

Calls of active or inactive are those of the source. The rule behind the calls is not given here.

As a reminder, the ED50 is the dose that gives a 50% effect, or the effect in half of the subjects.

The subject of assay [1] is Rattus norvegicus. The experiment in a line: Effective dose against DOPA accumulation in rat brain striatal region after no pretreatment by subcutaneous administration. The assay is classed as functional. The note with it: sc. Put shortly:
(§1)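 Untreated male Sprague-Dawley rats (200-300 g) received test drug sc 65 min and NSD 1015 100 mg/kg ip 30 min before death; saline controls. Limbic or striatal DOPA measured by HPLC-electrochemical detection. ED50 is the dose giving half-maximal increase or decrease of DOPA formation, from 4-5 dose levels (n = 3-10); controls = 100%.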

In assay [2] the test system is Rattus norvegicus. The experiment in a line: Effective dose against DOPA accumulation in rat brain striatal region after reserpine pretreatment by subcutaneous administration; No significant effect of 16 mg/kg subcutaneous administration. Also on record: dose 16 mg/kg. The assay is classed as functional, organism-based.
The species entered for assay [3] is Rattus norvegicus. The assay is described as follows: Locomotor activity after no pretreatment in rat at low-dose region expressed as percent of saline control. The assay is classed as functional.
The species named for assay [4] is Rattus norvegicus. The experiment in a line: Locomotor activity after no pretreatment in rat at high-dose region expressed as percent of saline control. The assay is classed as functional.
Assay [5] concerns Rattus norvegicus. The experiment in a line: Effective dose against DOPA accumulation in rat brain limbic region after no pretreatment by subcutaneous administration. The note with it: sc. The assay is classed as functional. Put shortly:
as §1

For assay [6], the system named is Rattus norvegicus. The experiment in a line: Effective dose against DOPA accumulation in rat brain limbic region after reserpine pretreatment by subcutaneous administration; No significant effect of 16 mg/kg subcutaneous administration. Type of assay: functional, organism-based. Also on record: dose 16 mg/kg.
Assay [7] is filed under the species Rattus norvegicus. The experiment in a line: Locomotor activity after reserpine pretreatment in rat. Type of assay: functional. In outline:
(§2)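 Rats received reserpine 10 mg/kg ip 6 h and DL-α-methyl-p-tyrosine methyl ester 250 mg/kg ip 1 h before, then test drug sc immediately before the session. Photocell counts accumulated over 30 min, mean ± SEM, n = 4-9; t test vs saline controls. Haloperidol 0.3 mg/kg ip 30 min before test drug used for blockade.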

Assay [8] relates to Rattus norvegicus. The experiment in a line: Effective dose against DOPA accumulation in rat brain limbic region after reserpine pretreatment by subcutaneous administration; No significant effect at 0.5 mg/kg intraperitoneal administration. Type of assay: functional, organism-based. Also on record: dose 0.5 mg/kg.
The species named for assay [9] is Rattus norvegicus. The experiment in a line: Locomotor activity after reserpine pretreatment in rat; Not Tested. The assay is classed as functional, organism-based.
Assay [10] has as its system Rattus norvegicus. The experiment in a line: Effective dose against DOPA accumulation in rat brain striatal region after reserpine pretreatment by subcutaneous administration; No significant effect at 0.5 mg/kg intraperitoneal administration. Type of assay: functional, organism-based. Also on record: dose 0.5 mg/kg.
The species entered for assay [11] is Rattus norvegicus. The experiment in a line: Locomotor activity after no pretreatment in rat at low-dose region expressed as percent of saline control; Inactive. The assay is classed as functional, organism-based.
In assay [12] the test system is Rattus norvegicus. The assay is described as follows: Effective dose against DOPA accumulation in rat brain limbic region after reserpine pretreatment by subcutaneous administration. The assay is classed as functional. Particulars: sc. Put shortly: (§3)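 Male Sprague-Dawley rats (200-300 g), reserpine 5 mg/kg ip 18 h, test drug sc 60 min, and NSD 1015 100 mg/kg ip 30 min before death; saline controls. Limbic and striatal DOPA measured by HPLC-electrochemical detection. ED50 is the dose giving half-maximal decrease of DOPA formation, estimated from 4-7 dose levels (n = 3); controls = 100%.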

The species named for assay [13] is Rattus norvegicus. The experiment in a line: Locomotor activity after no pretreatment in rat at high-dose region expressed as percent of saline control; Inactive. Type of assay: functional, organism-based.
For assay [14], the system named is Rattus norvegicus. The assay is described as follows: Effective dose against DOPA accumulation in rat brain striatal region after reserpine pretreatment by subcutaneous administration. Type of assay: functional. The note with it: sc. In outline: as §3
Assay [15] has as its system Rattus norvegicus. The experiment in a line: Effective dose against DOPA accumulation in rat brain limbic region after no pretreatment by subcutaneous administration; No significant effect of 16 mg/kg subcutaneous administration. The assay is classed as functional, organism-based. On the set-up: dose 16 mg/kg.
In assay [16] the test system is Rattus norvegicus. The assay is described as follows: Effective dose against DOPA accumulation in rat brain striatal region after no pretreatment by subcutaneous administration; No significant effect of 16 mg/kg subcutaneous administration. The assay is classed as functional, organism-based. On the set-up: dose 16 mg/kg.
Assay [17] is filed under the species Rattus norvegicus. The assay is described as follows: Locomotor activity after reserpine pretreatment in rat(p<0.001). Type of assay: functional. In outline:
as §2

As to `CCCN(CCC)[C@@H]1CCc2c(OC)cccc2[C@@H]1C.Cl`, the ED50 was 3 mg/kg in assay [1] and 4 mg/kg in assay [5]. Moreover, the ED50 entry in assay [2] and in assay [6] was “inactive” throughout. Moreover, the Control in [3] is 144%; in assay [4], 49%. For the same compound, the “Accumulated counts/30 min” value in assay [7] came out at 4.

In the case of `O=C(CCCN1CCC(O)(c2ccc(Cl)cc2)CC1)c1ccc(F)cc1` [HALOPERIDOL], the ED50 in assay [1] and in assay [5] was 0.07 mg/kg throughout. In addition, the ED50 entry in assay [8] and in assay [10] was “inactive” each time. The “Accumulated counts/30 min” value in assay [9] is “inactive”. Also, the Control in [3] amounted to 75%; in assay [4], 3%.

For the compound `CCCN(CCC)[C@H]1CCc2c(OC)cccc2[C@H]1C.Cl`, the Control result in assay [11] and in [13] was “inactive” each time. Further, the ED50 in [12] came to 1.7 mg/kg; in assay [14], 1.8 mg/kg. The ED50 entry in assay [15] and in [16] was “inactive” throughout. In addition, in assay [7], the “Accumulated counts/30 min” value was 8.

Take `CCCN(CCC)[C@H]1CCc2c(O)cccc2[C@H]1C.Cl`: the 50% effective dose (ED50) in [1] was 0.25 mg/kg; in [12], 0.09 mg/kg; in [5] it was 0.25 mg/kg; in [14] it was 0.1 mg/kg. Further, the Control in [3] turned out to be 65%; in assay [4], 171%. In assay [7], the “Accumulated counts/30 min” value was 79.

Turning to `CCCN(CCC)[C@@H]1CCc2c(O)cccc2[C@@H]1C.Cl`, the ED50 in [1] came to 2.8 mg/kg; in assay [5] it was 3 mg/kg. Besides, the ED50 result in assay [2] and in [6] was “inactive” each time. Further, the Control in assay [3] is given as 128%; in assay [4], 69%. Further, in [7], the “Accumulated counts/30” value is listed as 6.

On to `CN1CCc2cccc3c2[C@H]1Cc1ccc(O)c(O)c1-3` [APOMORPHINE], for which the ED50 in assay [12] was 0.06 mg/kg; in assay [14] it was 0.07 mg/kg. Also, in assay [17], the “Accumulated counts/30” value is 361. The Control in assay [3] turned out to be 52%; in assay [4] it was 277%.
